# According to ChEMBL document CHEMBL3352683, “Rational design of urea-based glutamate carboxypeptidase II (GCPII) inhibitors as versatile tools for specific drug targeting and delivery” (Bioorg Med Chem, 2014):
# Target: Glutamate carboxypeptidase 2 (Homo sapiens, UniProt Q04609)
# Experiment: Inhibition of human recombinant N-terminal Avi-tagged glutamate carboxypeptidase 2 extracellular domain (44 to 750 amino acids) using pteroyl-di-L-glutamate substrate by HPLC method
# Method in brief: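 Avi-GCPII (0.2 ng) in 25 mM Bis-Tris propane, 150 mM NaCl, 0.001% octaethylene glycol monododecyl ether, pH 7.4, preincubated with inhibitor (ten concentrations) 5 min at 37 °C. Reaction started with pteroyl-di-L-glutamate (20 µl of 4 µM stock), run 20 min at 37 °C, stopped with 2-PMPA. Substrate and product separated by isocratic HPLC, detected at 281 nm; IC50 from full curves, Ki mean ± SD, duplicate or triplicate.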
# Glutamate carboxypeptidase 2, sequence (Q04609 whole entry, the tested form may be a part): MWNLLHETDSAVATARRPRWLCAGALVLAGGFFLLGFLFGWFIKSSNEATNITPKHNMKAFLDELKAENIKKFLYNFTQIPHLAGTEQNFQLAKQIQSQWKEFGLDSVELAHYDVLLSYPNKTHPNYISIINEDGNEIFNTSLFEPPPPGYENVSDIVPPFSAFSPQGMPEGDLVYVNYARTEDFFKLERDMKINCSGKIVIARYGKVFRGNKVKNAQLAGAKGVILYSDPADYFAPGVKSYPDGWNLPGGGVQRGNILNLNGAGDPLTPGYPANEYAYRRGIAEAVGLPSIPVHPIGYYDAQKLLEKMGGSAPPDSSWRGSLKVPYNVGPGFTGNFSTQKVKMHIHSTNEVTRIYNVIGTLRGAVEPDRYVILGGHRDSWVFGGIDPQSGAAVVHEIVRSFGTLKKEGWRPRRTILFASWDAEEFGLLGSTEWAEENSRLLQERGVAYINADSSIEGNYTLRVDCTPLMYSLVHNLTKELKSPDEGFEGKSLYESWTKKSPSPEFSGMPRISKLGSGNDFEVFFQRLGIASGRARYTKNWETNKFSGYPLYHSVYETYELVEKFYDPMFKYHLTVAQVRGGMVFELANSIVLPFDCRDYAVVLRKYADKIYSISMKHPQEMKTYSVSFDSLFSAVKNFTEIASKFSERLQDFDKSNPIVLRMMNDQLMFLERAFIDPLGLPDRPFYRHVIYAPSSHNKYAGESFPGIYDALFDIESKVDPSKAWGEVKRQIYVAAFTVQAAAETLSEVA
row,SMILES,Ki [nM]
1,O=C(O)CC[C@H](NC(=O)N[C@@H](CCCCNC(=O)CCOCCOCCOCCOCCOCCOCCOCCOCCNC(=O)CCCC[C@@H]1SC[C@@H]2NC(=O)N[C@@H]21)C(=O)O)C(=O)O,6.39
2,O=C(O)CC[C@H](NC(=O)N[C@@H](CCCCNC(=O)CCOCCOCCOCCOCCOCCOCCOCCOCCOCCOCCOCCOCCNC(=O)CCCC[C@@H]1SC[C@@H]2NC(=O)N[C@@H]21)C(=O)O)C(=O)O,10.5
3,CC(=O)NCCOc1ccccc1CC(=O)NCCCC[C@H](NC(=O)N[C@@H](CCC(=O)O)C(=O)O)C(=O)O,1.58
4,O=C(O)CC[C@H](NC(=O)N[C@@H](CCCCNC(=O)Cc1ccccc1OCCNC(=O)CCOCCOCCOCCOCCOCCOCCOCCOCCOCCOCCOCCOCCNC(=O)CCCC[C@H]1SC[C@H]2NC(=O)N[C@H]21)C(=O)O)C(=O)O,28.1
5,CC(=O)NCCOc1ccccc1NC(=O)NCCCC[C@H](NC(=O)N[C@@H](CCC(=O)O)C(=O)O)C(=O)O,0.377
6,O=C(O)CC[C@H](NC(=O)N[C@@H](CCCCNC(=O)Nc1ccccc1OCCNC(=O)CCOCCOCCOCCOCCOCCOCCOCCOCCOCCOCCOCCOCCNC(=O)CCCC[C@@H]1SC[C@@H]2NC(=O)N[C@@H]21)C(=O)O)C(=O)O,7.6
7,CC(=O)N(CCCC[C@H](NC(=O)N[C@@H](CCC(=O)O)C(=O)O)C(=O)O)Cc1ccccc1,0.312
8,O=C(O)CC[C@H](NC(=O)N[C@@H](CCCCN(Cc1ccccc1)C(=O)CCOCCOCCOCCOCCOCCOCCOCCOCCOCCOCCOCCOCCNC(=O)CCCC[C@@H]1SC[C@@H]2NC(=O)N[C@@H]21)C(=O)O)C(=O)O,3.42
9,CC(=O)NCCOc1ccccc1C(=O)NCCCC[C@H](NC(=O)N[C@@H](CCC(=O)O)C(=O)O)C(=O)O,0.601
10,O=C(O)CC[C@H](NC(=O)N[C@@H](CCCCNC(=O)c1ccccc1OCCNC(=O)CCOCCOCCOCCOCCOCCOCCOCCOCCOCCOCCOCCOCCNC(=O)CCCC[C@@H]1SC[C@@H]2NC(=O)N[C@@H]21)C(=O)O)C(=O)O,11
11,CC(=O)NCCOc1cc(F)ccc1C(=O)NCCCC[C@H](NC(=O)N[C@@H](CCC(=O)O)C(=O)O)C(=O)O,1.01
12,CC(=O)NCCOc1cc(Cl)ccc1C(=O)NCCCC[C@H](NC(=O)N[C@@H](CCC(=O)O)C(=O)O)C(=O)O,0.722
13,CC(=O)NCCOc1cc(Br)ccc1C(=O)NCCCC[C@H](NC(=O)N[C@@H](CCC(=O)O)C(=O)O)C(=O)O,0.268
14,CC(=O)NCCOc1cc(I)ccc1C(=O)NCCCC[C@H](NC(=O)N[C@@H](CCC(=O)O)C(=O)O)C(=O)O,0.6
15,CC(=O)N(CCCC[C@H](NC(=O)N[C@@H](CCC(=O)O)C(=O)O)C(=O)O)Cc1ccc(Br)cc1,0.0449
16,CC(=O)NCCOc1cc(Br)ccc1NC(=O)NCCCC[C@H](NC(=O)N[C@@H](CCC(=O)O)C(=O)O)C(=O)O,0.221
17,O=C(O)CC[C@H](NC(=O)N[C@@H](CCCCNC(=O)Nc1ccc(Br)cc1OCCNC(=O)CCOCCOCCOCCOCCOCCOCCOCCOCCOCCOCCOCCOCCNC(=O)CCCC[C@@H]1SC[C@@H]2NC(=O)N[C@@H]21)C(=O)O)C(=O)O,3.88
18,CC(=O)NCCCC[C@H](NC(=O)N[C@@H](CCC(=O)O)C(=O)O)C(=O)O,0.174
19,NCCCC[C@H](NC(=O)N[C@@H](CCC(=O)O)C(=O)O)C(=O)O,44.3
